Values belong to the compound of their own block, whether it stands above or below them.
What was measured:
[1] = system: L1210; test: Growth inhibitory activity against cultured L1210 cells; type: functional, cell-based; settings: Mus musculus
[2] = biological target: T1, Dihydrofolate reductase (Mus musculus, UniProt P00375); test: Inhibitory activity against dihydrofolate reductase(DHFR)
T1 sequence (P00375 whole entry): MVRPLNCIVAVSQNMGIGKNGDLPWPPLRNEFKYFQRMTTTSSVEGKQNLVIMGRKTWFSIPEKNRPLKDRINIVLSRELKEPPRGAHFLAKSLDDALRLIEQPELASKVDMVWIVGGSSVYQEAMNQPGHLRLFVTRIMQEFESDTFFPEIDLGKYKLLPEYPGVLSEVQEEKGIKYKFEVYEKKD
In short: (§1)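 DHFR purified from L1210 murine leukemia cells by affinity chromatography on MTX-Sepharose, then used as the enzyme source for inhibitor titration; IC50 read from the enzyme-activity titration curve.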

[3] = biological target: T1, Dihydrofolate reductase; test: Inhibitory activity against dihydrofolate reductase(DHFR) isolated from L1210 murine leukemia cells; type: cell-free; in short: as §1
[4] = system: L1210; test: Inhibitory activity against growth of mouse L1210 leukemia cells; type: functional, cell-based
[5] = system: L1210 ( R81); test: Inhibition of the growth of the MTX-resistant L1210/R81 cell line; type: functional, cell-based; settings: Mus musculus
[6] = system: L1210; test: Inhibitory activity against cultured L1210 cells; settings: Mus musculus
[7] = biological target: T2, Dihydrofolate reductase (Mus musculus) (UniProt P00375); test: Inhibitory activity against dihydrofolate reductase(DHFR) isolated from L1210 murine leukemia cells at 50 uM; type: cell-free
T2 sequence (whole entry): T1 sequence (P00375 whole entry)

[8] = system: L1210; test: Inhibitory activity against L1210 cells; type: functional, cell-based; settings: Mus musculus
[9] = system: L1210 ( R81); test: Inhibitory activity against L1210/R81 cells; type: functional, cell-based; settings: Mus musculus

Structure (SMILES): CN(Cc1cnc2nc(N)nc(N)c2n1)c1ccc(C(=O)NC(C/C=C/C(=O)O)C(=O)O)cc1 (centres undefined)
IC50 [1]: 350 nM | IC50 [5]: > 300 µM | IC50 [2]: 32 µM

Structure (SMILES): CN(Cc1cnc2nc(N)nc(N)c2n1)c1ccc(C(=O)N[C@@H](CCC(=O)O)C(=O)O)cc1 [METHOTREXATE]
IC50 [6]: 5 nM

Structure (SMILES): Nc1nc(N)c2nc(CNc3ccc(C(=O)N[C@@H](CCC(=O)O)C(=O)O)cc3)cnc2n1 [AMINOPTERIN]
IC50 [3]: 0.002 µM

Structure (SMILES): CN(Cc1cnc2nc(N)nc(N)c2n1)c1ccc(C(=O)N(CCC(=O)O)CC(=O)O)cc1
IC50 [8]: 12 µM | IC50 [2]: 0.038 µM | IC50 [9]: 180 µM

Continued, values first:

IC50 [1]: 31 nM | IC50 [2]: 46 µM
Structure (SMILES): Nc1nc(N)c2nc(CNc3ccc(C(=O)NC(C/C=C/C(=O)O)C(=O)O)cc3)cnc2n1 (centres undefined)

IC50 [3]: 200 µM | IC50 [4]: 1.5 µM
Structure (SMILES): Nc1nc(N)c2nc(CNc3cccc(C(=O)NC(CCC(=O)O)C(=O)O)c3)cnc2n1 (centres undefined)

IC50 [4]: 64 µM | inhibition [7]: 20%
Structure (SMILES): Nc1nc(N)c2nc(CNc3ccccc3C(=O)NC(CCC(=O)O)C(=O)O)cnc2n1 (centres undefined)

Source: ChEMBL document CHEMBL1124079, “Methotrexate analogues. 31. Meta and ortho isomers of aminopterin, compounds with a double bond in the side chain, and a novel analogue modified at the alpha-carbon: chemical and in vitro biological studies” (J Med Chem, 1988)
